Source: ChEMBL document CHEMBL1147823, “Conformationally constrained analogues of diacylglycerol. 26. Exploring the chemical space surrounding the C1 domain of protein kinase C with DAG-lactones containing aryl groups at the sn-1 and sn-2 positions” (J Med Chem, 2006)

Target: Protein kinase C alpha type (Homo sapiens, UniProt P17252)
Assay: Displacement of [20-3H]PDBU from recombinant PKCalpha in presence of phosphatidylserine
How it was run: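 Competition binding with recombinant single-isozyme PKC-α as the target enzyme. Each ligand's ability to displace bound [20-³H]phorbol 12,13-dibutyrate was measured in the presence of phosphatidylserine. Ki values were derived from the competition, and both E- and Z-isomers were assayed.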

Compound | Ki [µM]
CC(C)C(C/C=C1\CC(CO)(COC(=O)c2cccc(O)c2)OC1=O)C(C)C (stereo unspecified) | 0.67
CC(C)C(C/C=C1/CC(CO)(COC(=O)c2ccccc2O)OC1=O)C(C)C (stereo unspecified) | 0.03
CCCCCC/C=C1/CC(CO)(COC(=O)CCCc2ccccc2)OC1=O (stereo unspecified) | 0.017
CCCCCCC/C=C1/CC(CO)(COC(=O)CCc2ccccc2)OC1=O (stereo unspecified) | 0.014
CC(C)C(C/C=C1\CC(CO)(COC(=O)c2ccccc2O)OC1=O)C(C)C (stereo unspecified) | 0.067
COc1ccc(/C=C2\CC(CO)(COC(=O)CC(C(C)C)C(C)C)OC2=O)cc1 (stereo unspecified) | 0.007
CC(C)C(CC(=O)OCC1(CO)C/C(=C\Cc2ccccc2)C(=O)O1)C(C)C (stereo unspecified) | 0.014
COc1cccc(C(=O)OCC2(CO)C/C(=C/CC(C(C)C)C(C)C)C(=O)O2)c1 (stereo unspecified) | 0.024
CCCCCCCCC/C=C1/CC(CO)(COC(=O)c2ccccc2)OC1=O (stereo unspecified) | 0.009
CCCCCCCCC/C=C1\CC(CO)(COC(=O)C2CCCCC2)OC1=O (stereo unspecified) | 0.009
CC(C)C(C/C=C1/CC(CO)(COC(=O)c2cccc(O)c2)OC1=O)C(C)C (stereo unspecified) | 0.406
COc1ccccc1/C=C1\CC(CO)(COC(=O)CC(C(C)C)C(C)C)OC1=O (stereo unspecified) | 0.016
CC(C)C(C/C=C1\CC(CO)(COC(=O)c2ccc(O)cc2)OC1=O)C(C)C (stereo unspecified) | 2.4
CC(C)C(C/C=C1\CC(CO)(COC(=O)C2CCCCC2)OC1=O)C(C)C (stereo unspecified) | 0.01
CCCCCCCCC/C=C1\CC(CO)(COC(=O)c2ccccc2)OC1=O (stereo unspecified) | 0.014
CC(C)C(C/C=C1/CC(CO)(COC(=O)c2ccc(O)cc2)OC1=O)C(C)C (stereo unspecified) | 0.983
COc1cccc(/C=C2\CC(CO)(COC(=O)CC(C(C)C)C(C)C)OC2=O)c1 (stereo unspecified) | 0.012
CC(C)C(C/C=C1\CC(CO)(COC(=O)c2ccccc2)OC1=O)C(C)C (stereo unspecified) | 0.028

Compound | Ki [µM]
COc1cccc(C(=O)OCC2(CO)C/C(=C\CC(C(C)C)C(C)C)C(=O)O2)c1 (stereo unspecified) | 0.039
CCCCCCCC/C=C1\CC(CO)(COC(=O)Cc2ccccc2)OC1=O (stereo unspecified) | 0.044
COc1ccccc1C(=O)OCC1(CO)C/C(=C\CC(C(C)C)C(C)C)C(=O)O1 (stereo unspecified) | 0.073
CCCCCCCCC/C=C1/CC(CO)(COC(=O)C2CCCCC2)OC1=O (stereo unspecified) | 0.005
CCCCCCCC/C=C1/CC(CO)(COC(=O)Cc2ccccc2)OC1=O (stereo unspecified) | 0.045
COc1ccc(C(=O)OCC2(CO)C/C(=C\CC(C(C)C)C(C)C)C(=O)O2)cc1 (stereo unspecified) | 0.036
CC(C)C(CC(=O)OCC1(CO)C/C(=C\c2ccccc2)C(=O)O1)C(C)C (stereo unspecified) | 0.012
CC(C)C(C/C=C1/CC(CO)(COC(=O)C2CCCCC2)OC1=O)C(C)C (stereo unspecified) | 0.008
CC(C)C(C/C=C1/CC(CO)(COC(=O)c2ccccc2)OC1=O)C(C)C (stereo unspecified) | 0.016
CCCCCCC/C=C1\CC(CO)(COC(=O)CCc2ccccc2)OC1=O (stereo unspecified) | 0.018
CC(C)C(CC(=O)OCC1(CO)C/C(=C\CCc2ccccc2)C(=O)O1)C(C)C (stereo unspecified) | 0.009
CC(C)C(CC(=O)OCC1(CO)C/C(=C\c2cccc(O)c2)C(=O)O1)C(C)C (stereo unspecified) | 0.017
CC(C)C(CC(=O)OCC1(CO)C/C(=C\c2ccc(O)cc2)C(=O)O1)C(C)C (stereo unspecified) | 0.019
CCCCCC/C=C1\CC(CO)(COC(=O)CCCc2ccccc2)OC1=O (stereo unspecified) | 0.027
CC(C)C(CC(=O)OCC1(CO)C/C(=C\c2ccccc2O)C(=O)O1)C(C)C (stereo unspecified) | 0.022
COc1ccc(C(=O)OCC2(CO)C/C(=C/CC(C(C)C)C(C)C)C(=O)O2)cc1 (stereo unspecified) | 0.018
COc1ccccc1C(=O)OCC1(CO)C/C(=C/CC(C(C)C)C(C)C)C(=O)O1 (stereo unspecified) | 0.023

Target: T1, Protein kinase C delta type (Homo sapiens, UniProt Q05655)
Assay: Binding affinity to PKCdeltaC1b in presence of phospholipid
Target sequence in this assay (Q05655 whole entry): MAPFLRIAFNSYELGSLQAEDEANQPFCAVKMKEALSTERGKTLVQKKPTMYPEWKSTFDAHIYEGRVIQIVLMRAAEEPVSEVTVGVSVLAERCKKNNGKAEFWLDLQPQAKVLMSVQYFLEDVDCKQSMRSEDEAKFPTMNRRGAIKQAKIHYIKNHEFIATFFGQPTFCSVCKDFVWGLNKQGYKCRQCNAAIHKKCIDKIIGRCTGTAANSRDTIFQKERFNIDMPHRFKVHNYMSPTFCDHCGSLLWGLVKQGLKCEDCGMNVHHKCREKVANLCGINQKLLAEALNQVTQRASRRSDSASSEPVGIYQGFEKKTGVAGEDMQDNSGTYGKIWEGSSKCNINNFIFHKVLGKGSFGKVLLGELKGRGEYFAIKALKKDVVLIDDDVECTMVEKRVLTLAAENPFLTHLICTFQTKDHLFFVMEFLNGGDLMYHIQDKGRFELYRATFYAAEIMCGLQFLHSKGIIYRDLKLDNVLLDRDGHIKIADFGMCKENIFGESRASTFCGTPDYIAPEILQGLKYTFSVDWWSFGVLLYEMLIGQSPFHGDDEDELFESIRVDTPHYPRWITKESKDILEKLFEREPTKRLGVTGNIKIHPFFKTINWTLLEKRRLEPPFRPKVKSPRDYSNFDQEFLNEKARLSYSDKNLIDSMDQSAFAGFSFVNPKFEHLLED

Compound | Ki [µM]
CC(C)C(C/C=C1\CC(CO)(COC(=O)c2ccc(O)cc2)OC1=O)C(C)C (stereo unspecified) | 0.98
CC(C)C(CC(=O)OCC1(CO)C/C(=C\c2ccc(O)cc2)C(=O)O1)C(C)C (stereo unspecified) | 0.0014

Target: T1, Protein kinase C delta type
Assay: Binding affinity to PKCdeltaC1b in absence of phospholipid
Target sequence in this assay (Q05655 whole entry): as above

Compound | Ki [µM]
CC(C)C(C/C=C1\CC(CO)(COC(=O)c2ccc(O)cc2)OC1=O)C(C)C (stereo unspecified) | 16.9
CC(C)C(CC(=O)OCC1(CO)C/C(=C\c2ccc(O)cc2)C(=O)O1)C(C)C (stereo unspecified) | 0.17

Target: T1, Protein kinase C delta type
Assay: Ratio of binding affinity to PKCdeltaC1b in presence to absence of phospholipid
Target sequence in this assay (Q05655 whole entry, looked up): as the sequence (Q05655 whole entry) above

Compound | Ratio Ki
CC(C)C(C/C=C1\CC(CO)(COC(=O)c2ccc(O)cc2)OC1=O)C(C)C (stereo unspecified) | 17
CC(C)C(CC(=O)OCC1(CO)C/C(=C\c2ccc(O)cc2)C(=O)O1)C(C)C (stereo unspecified) | 121
